The list is not random: actives were taken first. Their share in the collection is about 1.8%.
MT1-MMP act inh = blockers of MT1-MMP proenzyme processing, primary screen, HT1080 RFP-PRO-GFP cells, GFP/RFP fluorescence. Matrix metalloproteinase-14 (Homo sapiens), P50281. GFP/RFP ratio fluorescence, overnight; percent of plate control window, DMSO zero. GFP/RFP ratio change, % at 20 µM. 360,000 compounds, 0.061% hits. AID 651647, 2012;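 active = GFP/RFP ratio change of at least 30% with cell ATP level not reduced by more than half and red fluorescence within 50% of control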
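system = RFP-PRO-GFP reporter HT1080 cells | dosing = 20 µM single dose, 1% DMSO | timing = overnight cell settling, then overnight compound exposure, 37 °C, 5% CO2 | read-out basis = GFP/RFP fluorescence ratio | controls = DMSO and RFP-L50D-GFP cell wells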
DAGLB inhibitor = DAGLB lipase inhibitors, primary screen, biochemical, fluorescence, HTS | Diacylglycerol lipase-beta (Homo sapiens), Q8NCG7 | HEK293T DAGLB membrane lysate, EnzChek fluorogenic substrate | inhibition, % at 5.17 µM | 340,000 compounds, 0.059% hits; in the data active = inhibition above about 34%;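 also: 0% = enzyme with vehicle and 100% = wells lacking enzyme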
Target sequence (Q8NCG7 whole entry, looked up): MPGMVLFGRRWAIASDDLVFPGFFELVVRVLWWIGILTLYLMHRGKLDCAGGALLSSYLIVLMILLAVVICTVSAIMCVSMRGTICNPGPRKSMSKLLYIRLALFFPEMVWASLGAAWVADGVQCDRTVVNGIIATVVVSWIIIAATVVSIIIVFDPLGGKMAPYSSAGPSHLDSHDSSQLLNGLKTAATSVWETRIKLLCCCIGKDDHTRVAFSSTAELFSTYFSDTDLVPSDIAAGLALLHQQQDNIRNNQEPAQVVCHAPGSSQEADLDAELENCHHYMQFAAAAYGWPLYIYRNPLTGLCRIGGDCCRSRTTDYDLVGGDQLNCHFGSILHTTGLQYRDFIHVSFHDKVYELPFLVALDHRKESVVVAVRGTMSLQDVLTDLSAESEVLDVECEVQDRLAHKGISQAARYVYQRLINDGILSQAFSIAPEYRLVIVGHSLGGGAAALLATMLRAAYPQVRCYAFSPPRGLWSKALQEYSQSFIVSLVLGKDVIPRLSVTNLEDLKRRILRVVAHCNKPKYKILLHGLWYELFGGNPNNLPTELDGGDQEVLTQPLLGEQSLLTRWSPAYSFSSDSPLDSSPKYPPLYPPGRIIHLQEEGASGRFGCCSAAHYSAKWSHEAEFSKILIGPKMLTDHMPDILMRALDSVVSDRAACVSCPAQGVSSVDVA
hiPSC survival = enhancers of single-cell hiPSC survival, primary screen, ATPlite luminescence. 360,000 compounds, 0.044% hits. survival enhancement, % at 20 µM. 100% = ROCK inhibitor wells, 0% = DMSO; in the data active = survival enhancement above about 18%;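 also: cells exposed to compounds for 16 hours before the ATP read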
SKN-1 inh = suppressors of acrylamide-induced Pgst-4::GFP reporter in worms, primary screen, SKN-1 inhibitor project, whole organism, uHTS, GFP/RFP fluorescence ratio, strain VP596; C. elegans VP596 Pgst-4::GFP/RFP ratio, 24 h; inhibition, % at 21.8 µM; 360,000 compounds, 0.49% hits;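 active = interference check ratio from 0.5 to 1.5 plus GFP to RFP signal ratio inhibition reaching or exceeding a fixed threshold, cut at about 30% in these data, passing the limit was not always enough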
Ecoli rRNA inh = reduced GFP signal of wild-type E. coli, primary screen, bacterial rRNA inhibitor project, GFP/RFP fluorescence, OD600, single point. E. coli WT GFP vs humanized-ribosome RFP mutants, 24 h; active compounds read low; DMSO median 0, no signal -100. GFP signal change (wild-type ribosome), % (test concentration not listed). 350,000 compounds, 1.6% hits;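 active = significant combined selectivity score with lowered wild-type GFP, culture density cut under 30%, mutant RFP and density less affected; inactive = any of these conditions unmet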
Cneo AK release = Cryptococcus neoformans cell lysis inducers, primary screen, AK release luminescence, single concentration. C. neoformans lysis, adenylate kinase release luminescence, 4 h; normalised: neutral wells 0, clomiphene wells 100. lysis activity, % at 15 µM. 360,000 compounds, 0.2% hits. AID 651654, 2012;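 active = mean lysis activity across replicates of at least 80%, whatever share of replicates individually reach that level; inactive = mean lysis activity below 80%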
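Test system: log-phase Cryptococcus neoformans yeast cells. Input: 5 × 10^6 yeast cells/mL. Medium: fresh YPD growth medium. Doses: single dose. Incubation: static 4 h at 37 °C with compound, 1 h detection. Measured by: luminescent adenylate kinase detection reagent. Read-out: signal increase indicating cell lysis. Benchmarks: Clomiphene.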
DAGLB inh conf = DAGLB lipase inhibitors, retest, confirmation, biochemical, fluorescence, HEK293T membranes; shares compounds with DAGLB inhibitor; HEK293T DAGLB membrane lysate, EnzChek fluorogenic substrate; inhibition, % at 5.17 µM; 190 compounds, 73% hits; AID 504445, 2011;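 active = mean inhibition over triplicate wells above a set limit taken from the primary lipase screen, cut at about 34% in these data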;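 also: 0% = DAGLB with DMSO and 100% = wells lacking DAGLB enzyme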
* marks the source's active call; other numbers are inactive results; · = no result given; ! = a repeat was not active.

SMILES | MT1-MMP act inh | DAGLB inhibitor | hiPSC survival | SKN-1 inh | Ecoli rRNA inh | Cneo AK release | DAGLB inh conf
CC(=O)N(C)C[C@@H]1Oc2ccc(NC(=O)NC(C)C)cc2CC(=O)N(C)C[C@@H]1C | · | · | · | · | 2 | · | ·
O=C(NN1C(=O)/C(=C/c2ccc(O)c(O)c2)SC1=S)c1ccccc1 | -31 | 39* | 0 | 23 | -31* | -4 | 32
COc1ccc(-c2nc(-c3ccc(O)cc3O)cs2)cc1OC | -1 | 3 | 1 | -2 | · | -2 | ·
CCSC1=NC(=O)/C(=C2/C=Cc3ccccc3N2CC)S1 | 24 | 37* | 4 | 21 | · | · | 41*
NC(=O)CC(NC(=O)c1ccc(Br)cc1)c1ccc(NCCc2ccc(F)cc2)c([N+](=O)[O-])c1 (stereo not drawn) | 14 | 39* | -3 | 18 | 5 | 7 | 76*
CN1c2ccc([N+](=O)[O-])cc2N(C)C1(C)c1ccccc1 (stereo not drawn) | 15 | 37* | 0 | 7 | -1 | -1 | 33
C[C@@H]1CN([C@H](C)CO)C(=O)c2cc(-c3ccccc3)cnc2O[C@@H]1CN(C)CC1CC1 | · | · | · | · | 6 | 2 | ·
Cc1ccc(-n2c(-c3ccccc3)n[nH]c2=S)c(C)c1 | -3 | 1 | 0 | 2 | 0 | 0 | ·
COc1cc(/C=C2/C(=O)NN(c3ccc(F)cc3)C2=O)cc(Cl)c1O | 0 | 10 | -1 | 5 | 5 | -3 | ·
C[C@@H]1CN([C@H](C)CO)C(=O)Cc2cc(NC(=O)Nc3ccccc3)ccc2O[C@H]1CN(C)C(=O)Nc1ccc(F)cc1 | · | · | · | · | 1 | 0 | ·
Cc1[nH]n2c(=O)cc(-c3ccc([N+](=O)[O-])cc3)nc2c1-c1ccccc1 | 9 | 48* | 1 | -11 | · | -2 | 42*
CC(C)(C)c1ccc(S(=O)(=O)/N=C2\C=C(NS(=O)(=O)c3ccccc3)C(=O)c3ccccc32)cc1 | 10 | 39* | 0 | 9 | -35 | -1 | 64*
CCCC(=O)NC(c1cccs1)c1cc([N+](=O)[O-])c2cccnc2c1O (stereo not drawn) | 11 | 35* | 2 | 5 | 13 | -4 | 20
COc1ccc(/C=N/Nc2ccc(C(F)(F)F)cc2[N+](=O)[O-])cc1O | 14 | 40* | -1 | 5 | · | · | 64*
CC=Cc1ccc2n(c1=O)C[C@H]1[C@H](CO)[C@@H](C(=O)Nc3ccccc3)N(CC3CC3)[C@@H]21 (mixture of isomers) | · | · | · | · | -2 | -6 | ·
COc1cc([C@H]2c3[nH]c4ccccc4c3C[C@H]3C(=O)N4[C@@H](c5cc(OC)c(OC)c(OC)c5)c5[nH]c6ccccc6c5C[C@H]4C(=O)N23)cc(OC)c1OC | 2 | 35* | -2 | -11 | · | -3 | 43*
CCC(C(=O)c1ccc(O)cc1)c1ccccc1 (stereo not drawn) | -1 | 1 | -1 | 8 | · | -3 | ·
Nc1cccc2c1C(=O)c1ccc(Cl)cc1C2=O | 11 | 38* | 1 | 46* | · | -1 | 40*
COc1ccccc1CNC(=O)CSCc1cnn(-c2ccccc2)c1-n1cccc1 | 0 | -11 | 0 | -1 | · | -3 | ·
COCC(=O)Nc1ccc2c(c1)[C@@H]1C[C@H](CC(=O)N[C@@H](C)c3ccccc3)O[C@@H](CO)[C@@H]1O2 | · | · | · | · | 2 | 2 | ·
COc1ccc(S(=O)(=O)N[C@H]2CC[C@H](CC(=O)O)O[C@@H]2CO)cc1 | · | · | · | · | 1 | 0 | ·
CCOC(=O)/C(C#N)=C/C=C1\C=Cc2ccccc2N1CC | -76 | 37* | 2 | 74 | -6 | · | 46*
COC(=O)C1=C(C(=O)OC)SC(=C2C(=S)C(C)(C)N(C(=O)C3CC3)c3ccccc32)S1 | 29 | 41* | 1 | 17 | · | 2 | 47*
CC(CCC(C)C(C)(C)C)[C@@H]1CC[C@H]2C3C[C@H](OS(O)(=S)=S)[C@H]4C[C@H](OS(O)(=S)=S)[C@@H](OS(O)(=S)=S)C[C@]4(C)[C@H]3CC[C@]12C (stereo partly drawn) (tested in a mixture with another compound) | 13 | 35* | 0 | 13 | · | -1 | 34*
COc1ccc(NC(=O)Nc2ccc3c(c2)C(=O)N([C@@H](C)CO)C[C@H](C)[C@@H](CN(C)Cc2ccncc2)OCCCC[C@H](C)O3)cc1 | · | · | · | · | -2 | -1 | ·
SMILES | MT1-MMP act inh | DAGLB inhibitor | hiPSC survival | SKN-1 inh | Ecoli rRNA inh | Cneo AK release | DAGLB inh conf
O=C(O)c1ccccc1NS(=O)(=O)c1ccc(NN=Cc2ccc(F)cc2)c([N+](=O)[O-])c1 | 7 | 37* | 1 | -3 | · | · | 33
N#Cc1ccc(-c2ccc3c(c2)[C@H]2[C@H](CCN2C(=O)Cc2ccccc2)[C@H](CO)N3)cc1 | · | · | · | · | -29 | 1 | ·
COc1cccc(-n2c(SCc3cc(=O)oc4cc(O)c(O)cc34)nc3ccccc3c2=O)c1 | 7 | 40* | -1 | 13 | -50 | 0 | 20
COC(=O)c1ccccc1COn1c(=O)c(C)[n+]([O-])c2ccccc21 | -22 | 2 | 0 | 9 | · | 0 | ·
Cc1ccc(S(=O)(=O)N2CCCc3ccccc32)cc1 | 1 | -11 | -1 | -10 | -43 | -5 | ·
CCOc1ccccc1N1CCN(C2=C(NS(=O)(=O)c3cccs3)C(=O)c3ccccc3C2=O)CC1 | 2 | 44* | -3 | 25 | · | -2 | 39*
C[C@H]1CN([C@@H](C)CO)S(=O)(=O)c2ccc(-c3cccnc3)cc2O[C@@H]1CN(C)Cc1ccncc1 | · | · | · | · | -7 | -3 | ·
CCCCCC/C(C)=C1/SC(=S)NC1=O | -49 | 11 | 1 | 5 | · | -6 | ·
C=CC(=O)N1C/C(=C/c2ccc(Cl)cc2)C(=O)/C(=C\c2ccc(Cl)cc2)C1 | -5 | 16 | 4 | 15 | -15 | · | ·
CCOC(=O)CSc1n[nH]c(=S)s1 | 4 | -1 | 0 | -4 | 0 | · | ·
CC(C1SC(=S)NC1=O)C1SC(=S)NC1=O (stereo not drawn) | -65 | 44* | 3 | 15 | · | -1 | 37*
c1ccc(-[n+]2nc(Nc3cccc4ccccc34)sc2-c2c3ccccc3cc3ccccc23)cc1 | 14 | 43* | -4 | 10 | · | 6 | 41*
CC1CCN(CCCOc2ccc(Cl)cc2Br)CC1 | -1 | 0 | 0 | 4 | 11 | 9 | ·

Assay outcomes as filed in PubChem.
